Reference: publication PMC3113694 (Cancer research, 2010)
Several values for one entry are separate records, joined by “and”; a condition that tells them apart may be missing. Equal values may be shown once. Each block holds one molecule with its values, some of them ahead of it.

Legend:
U-937 = assay: Cytotoxicity, sulforhodamine B assay; format: cell-based, Human; conditions: read-out: 72 hour IC50, exposure time 72 h
[1] = Pharmacokinetics in mice after tail vein injection; format: in vivo, C57/BL6 mice
EL-4 = assay: Cytotoxicity, sulforhodamine B assay; format: cell-based; conditions: read-out: 72 hour IC50; EL-4 mouse lymphoma; exposure 72 h
GL-1 = assay: Cytotoxicity, sulforhodamine B assay; format: cell-based; conditions: read-out: 72 hour IC50; GL-1 dog lymphoma; exposure 72 h
[2] = read-out: Kd of PAC-1:Zn^2+; cited from earlier work
HeLa = assay: Cytotoxicity, sulforhodamine B assay; format: cell-based; conditions: read-out: 72 hour IC50; HeLa human cervical; exposure 72 h
Jurkat = assay: Cytotoxicity, sulforhodamine B assay; format: cell-based; conditions: read-out: 72 hour IC50; Jurkat human leukemia; exposure 72 h
healthy dog = assay: Toxicity of intravenous PAC-1 in a healthy dog; format: in vivo; conditions: 25 mg/kg as a 5-minute intravenous infusion; transient, not life-limiting
MDA-MB-231 = assay: Cytotoxicity, sulforhodamine B assay; format: cell-based; conditions: read-out: 72 hour IC50; MDA-MB-231 human breast; exposure 72 h
SK-Mel-5 = assay: Cytotoxicity, sulforhodamine B assay; format: cell-based; conditions: read-out: 72 hour IC50; SK-Mel-5 human melanoma; exposure 72 h
procaspase-3 D3A = molecular target: T1, procaspase-3 D3A (Homo sapiens, UniProt P42574, D175A/D28A/D9A); assay: Procaspase-3 activation; format: biochemical; conditions: 50 µM compound; for Incubation time to maximal activity: procaspase-3 7.5 µM, zinc 10 µM
T1 sequence (P42574 1-277 D9A/D28A/D175A): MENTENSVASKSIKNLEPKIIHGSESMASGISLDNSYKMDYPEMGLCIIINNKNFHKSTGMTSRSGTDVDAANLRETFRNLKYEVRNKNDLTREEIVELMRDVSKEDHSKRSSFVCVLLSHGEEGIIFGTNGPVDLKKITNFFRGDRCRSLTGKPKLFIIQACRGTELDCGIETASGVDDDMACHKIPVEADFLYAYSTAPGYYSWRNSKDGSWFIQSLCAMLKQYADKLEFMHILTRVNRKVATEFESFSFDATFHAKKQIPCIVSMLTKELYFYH
How it was run: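 Zinc-free uncleavable procaspase-3 (D9A/D28A/D175A), recombinantly expressed, at 7.5 µM in Chelex-treated 50 mM Hepes, 300 mM NaCl. Incubated with 10 µM ZnSO4. Basal activity read with 200 µM Ac-DEVD-pNA at 405 nm. Vehicle or test compound then added to 50 µM final and activity re-read every 20 min. Activity was taken from the slope and normalised to a zinc-free sample (100%) and DMSO (0%), n=3.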

C57/BL6 mice [3] = assay: Toxicity determination in mice after tail vein injection
C57/BL6 mice [4] = conditions: mouse, in vivo
OSW = assay: Cytotoxicity, sulforhodamine B assay; format: cell-based; conditions: read-out: 72 hour IC50; OSW dog lymphoma; exposure 72 h
17–71 = assay: Cytotoxicity, MTS cell viability assay; format: cell-based; conditions: read-out: 72 hour IC50, 17–71 dog lymphoma, exposure 72 h
[5] = Pharmacokinetics in healthy research dogs, single IV dose; format: in vivo; conditions: 25 mg/kg IV; individual dogs Hound A-D

Peak plasma concentration ([1]; 20 mg/kg tail vein injection): ~ 50 µM
Incubation time to maximal activity (procaspase-3 D3A): 5 min
Structure (SMILES): C=CCc1cccc(/C=N/NC(=O)CN2CCN(Cc3ccccc3)CC2)c1O [PAC-1]
IC50 (U-937): 9.3 ± 0.5 µM
IC50 (EL-4): 3.8 ± 0.9 µM
IC50 (GL-1): 4.9 ± 0.3 µM
Kd [2]: 0.052 ± 0.002 µM
IC50 (HeLa): 15.5 ± 3.8 µM
IC50 (Jurkat): 5.7 ± 2.8 µM
Neurotoxicity in one healthy dog (healthy dog): grand mal seizure activity
IC50 (MDA-MB-231): 9.9 ± 1 µM
IC50 (SK-Mel-5): 11.5 ± 3.6 µM
Resolution of neurotoxicity (C57/BL6 mice [3]; in HPβCD via tail vein injection): ≤ 2 h
Dose at which significant neurological symptoms first appear (C57/BL6 mice [3]; tail vein injection): 20 mg/kg
Dose where acute neurological symptoms are present (C57/BL6 mice [3]; tail vein injection): 50 mg/kg
Onset of neurotoxicity after drug administration (C57/BL6 mice [4]): ≤ 5 min
IC50 (OSW): 8.6 ± 1.3 µM
IC50 (17–71): 2.5 ± 0.9 µM

MRT [5]: 1.27 h and 1.40 h and 1.10 h and 1.29 h
Tmax [5]: 0.17 h
Incubation time to maximal activity (procaspase-3 D3A): 5 min
Structure (SMILES): C=CCc1cccc(C=NNC(=O)CN2CCN(Cc3ccc(S(N)(=O)=O)cc3)CC2)c1O [S-PAC-1]
AUMC0-inf [5]: 93.63 h*h*ug/ml and 104.77 h*h*ug/ml and 90.48 h*h*ug/ml and 101.78 h*h*ug/ml
Cls [5]: 0.34 L/h/kg and 0.335 L/h/kg and 0.304 L/h/kg and 0.317 L/h/kg
Vss [5]: 0.4325 L/kg and 0.4708 L/kg and 0.3348 L/kg and 0.41 L/kg
Peak plasma levels ([1]; 350 mg/kg tail vein injection, without signs of neurotoxicity): ~ 3500 µM
Enhancement of enzymatic activity of the proenzyme (procaspase-3 D3A; procaspase-3 D3A 7.5 µM, ZnSO4 10 µM): enhances the enzymatic activity of the proenzyme by relief of zinc-mediated inhibition, although to a lesser degree than PAC-1
